Screening results from PubChem BioAssay.
Most compounds without a hit are left out; they make up all but 2.4% or so of the library.
STEP block – STEP (human) phosphatase inhibition. P54829. AID 588621. 360,000 tested, 0.25% active. inhibition, % at 20 µM. recombinant STEP, OMFP fluorogenic substrate, fluorescence;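 active = inhibition at 20 µM, scaled per plate between control wells, above about 37%, limit read from the data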;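 note: 0% = DMSO with enzyme and substrate and 100% = substrate only without enzyme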
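material = STEP tyrosine phosphatase | reagent = fluorogenic phosphatase substrate OMFP at 25 µM final | doses = single compound dose of 20 µM, 1% DMSO final | schedule = 20 min reaction, room temperature, in the dark | measured by = fluorescence, 480/540 nm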
LMPTP block – LMPTP (human) inhibition. inhibition, % at 20 µM. P24666. recombinant LMPTP-A, OMFP fluorogenic substrate, fluorescence intensity. AID 651560. 360,000 tested, 0.22% active;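 active = compounds that cut the enzyme signal by at least half of the control window in the single-dose screen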;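 note: plate controls were DMSO wells with enzyme plus substrate for no effect and substrate without enzyme for full effect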
Target sequence (P24666 whole entry, looked up): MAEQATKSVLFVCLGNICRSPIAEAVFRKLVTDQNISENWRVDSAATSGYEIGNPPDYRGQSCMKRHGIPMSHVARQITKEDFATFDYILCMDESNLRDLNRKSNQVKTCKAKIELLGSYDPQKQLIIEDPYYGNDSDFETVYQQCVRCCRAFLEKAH
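Assay system: LMPTP-A enzyme. Input: 0.625 nM LMPTP-A final. Probe or stimulus: 400 µM OMFP. Compound dosing: single 20 µM dose. Schedule: 50 min dark incubation at room temperature. Detection: fluorescence intensity of OMFP turnover product. Read-out: percent inhibition versus substrate-only and uninhibited controls. Benchmarks: no-enzyme low control, uninhibited high control.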
SUMO1 PPI mod – SUMO1-SIM interaction modulation. P63165. SUMO1 binding to a labelled peptide, TR-FRET, 1 h. inhibition, % at 20 µM. 360,000 tested, 0.33% active; in the data active = inhibition above about 37%
Target sequence (P63165 whole entry, looked up): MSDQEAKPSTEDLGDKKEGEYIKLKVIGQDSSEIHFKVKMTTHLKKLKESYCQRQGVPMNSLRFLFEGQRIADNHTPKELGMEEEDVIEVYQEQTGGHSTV
DNMT1 block – DNMT1 (human) enzyme inhibition; AID 588458; 360,000 tested, 0.83% active; DNMT1 molecular beacon, Hinp1I cleavage, fluorescence; inhibition (reported as % activation of signal), % at 10 µM; P26358; in the data active = inhibition above about 50%
NadD inh – inhibitors of Staphylococcus aureus NadD. 360,000 tested, 0.78% active. purified NadD enzyme, colorimetric absorbance read-out. inhibition, % at 20 µM; in the data active = inhibition above about 26%
Scp-1 inhibitor – blocks human Scp-1 phosphatase activity | 340,000 tested, 0.88% active | inhibition, % at 20 µM | Recombinant Scp1, phosphopeptide, malachite green phosphate absorbance | Q9GZU7;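 active = inhibition above about 50% at 20 µM, limit read from the data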;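 note: plate controls were DMSO wells with enzyme for no effect and wells lacking enzyme for full effect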
Target sequence (Q9GZU7 76-261 limits assumed): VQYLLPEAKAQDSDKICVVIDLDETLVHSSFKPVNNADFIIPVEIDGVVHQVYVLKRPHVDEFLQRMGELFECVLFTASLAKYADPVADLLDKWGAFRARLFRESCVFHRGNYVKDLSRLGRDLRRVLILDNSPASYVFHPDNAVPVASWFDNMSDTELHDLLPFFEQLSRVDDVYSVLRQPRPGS
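assay system = SCP-1 phosphatase catalytic domain, residues 76-261 | buffer or medium = 50 mM Tris acetate pH 5.5, 0.005% Tween-20, 10 mM MgCl2 | incubation = enzyme reaction 45 min at room temperature, colour 5 min, stabilisation 30 min | signal = Phosphate-binding colour reagent, absorbance read at 630 nm | measure = % inhibition at 20 µM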
Scp-1 conf – confirmation of human Scp-1 phosphatase inhibitors. shares compounds with Scp-1 inhibitor. recombinant SCP-1 catalytic domain, phosphate release, malachite green absorbance. inhibition, % at 20 µM. 2,500 tested, 61% active. AID 540281;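 note: plate controls were DMSO with enzyme for no effect and buffer wells lacking enzyme for full effect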
Scp-1 MG ctr – interferes with malachite green readout, flagging false Scp-1 hits; apparent inhibition (interference), % at 20 µM; 2,500 tested, under 10 active; Colorimetric interference counterscreen, malachite green absorbance 630 nm; AID 540313; shares compounds with Scp-1 inhibitor;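 note: compounds added after enzyme reaction finished so only phosphate colour detection is probed; plate controls were DMSO wells with completed Scp-1 reaction for no effect and substrate wells lacking enzyme for full effect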
Scp1 DSF – Scp-1 (human) binding by thermal shift; shares compounds with Scp-1 inhibitor; Recombinant SCP1, Sypro Orange thermal shift Tm; thermal shift relative to vanadate control, % at 40 µM; 1,500 tested, 25% active; AID 540329;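 active = substances whose mean melting-temperature shift, as a percentage of the reference inhibitor's shift, reaches about 5.3%, limit read from the data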;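 note: 0% = Tm of DMSO wells and 100% = Tm with sodium orthovanadate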
DNMT1 inh conf – DNMT1 inhibition confirmation, single concentration. shares compounds with DNMT1 block. DNMT1 molecular beacon HinP1I cleavage, fluorescence. inhibition, % at 10 µM. 2,300 tested, 8% active;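 active = average inhibition of at least 30% in the single-concentration confirmation test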
DNMT1 interf – counter-screen for DNMT1 inhibitors: spectral interference. DNMT1 molecular beacon spectral interference counterscreen, fluorescence 485/520. activation (fluorescence interference), % at 10 µM. AID 602387. shares compounds with DNMT1 block. 2,300 tested, 1% active;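 active = activation of at least 30% at 10 µM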;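 note: DNMT1 catalytic domain with a HinP1I cleavage step and a FAM/dabcyl DNA beacon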
NadD conf – NadD (S. aureus) inhibition, single concentration confirmation. 2,000 tested, 13% active. inhibition, % at 20 µM. shares compounds with NadD inh. purified S. aureus NadD, colorimetric enzyme assay. AID 624309; in the data active = inhibition mostly above about 42%, no sharp cut-off; inactive = mostly below about 42%
* hit, by the source's call; / = no result shown.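 Rule for the calls, unless noted: active = inhibition of at least 30% at 20 µM; inactive = the rest.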

SMILES	STEP block	LMPTP block	SUMO1 PPI mod	DNMT1 block	NadD inh	Scp-1 inhibitor	Scp-1 conf	Scp-1 MG ctr	Scp1 DSF	DNMT1 inh conf	DNMT1 interf	NadD conf
N=c1c(S(=O)(=O)c2ccc(Cl)cc2)cc2c(=O)n3ccccc3nc2n1Cc1ccco1	5	5	-4	21	43*	52*	4	-1	/	/	/	13
COC(=O)[C@H](CC(C)C)N1Cc2cc(OC)cc(OC)c2-c2ccccc2S1(=O)=O	0	0	14	2	37*	98*	50*	-26	-4	/	/	48*
CC(=O)Nc1ccc(S(=O)(=O)NCC(=O)NNC(=O)COc2ccccc2Cl)cc1	0	-1	-1	1	1	-3	-25	-26	/	/	/	/
COc1ccc(-c2nnc(SCC(=O)NCCc3ccc(S(N)(=O)=O)cc3)o2)cc1OC	1	-1	1	3	0	-4	/	/	/	/	/	/
Oc1ccc(C[C@H]2CNC(=S)N2CC2CCCN2C[C@H](Cc2ccc(O)cc2)N2C[C@H](Cc3ccccc3)N(CC3CCCCC3)C2=S)cc1 (stereo partly specified)	0	6	3	-19	51*	50*	9	9	/	/	/	55*
CSc1ccc(S(=O)(=O)NCC(=O)OCC(=O)NCC2CCCO2)cc1[N+](=O)[O-] (stereo unspecified)	2	0	-31	7	-3	-1	/	/	/	/	/	/
Cc1nnc(N(C)C(=O)c2cccnc2)s1	-7	-1	0	4	0	26	/	/	/	/	/	/
CSc1nc(SCCO)c2sc3nc(-c4ccco4)c4c(c3c2n1)CC(C)(C)OC4	8	45	60*	98*	60*	79*	43*	-10	7.4*	8	1	21
CCOC(=O)Cn1c(=NC(=O)c2sc3ccccc3c2Cl)sc2cc(S(N)(=O)=O)ccc21	14	58*	3	36	51*	67*	75*	-12	7.9*	/	/	-2
COc1ccccc1Cc1c(-c2ccc(F)cc2)nc2ccc(Br)cn12	-3	1	-2	12	7	/	/	/	/	/	/	/
O=C(Nc1nc2ccc(F)cc2s1)c1cccc(S(=O)(=O)N2CCc3ccccc32)c1	-1	3	1	-8	22	-12	/	/	/	/	/	/
O=C(Cn1c(=O)n(Cc2ccco2)c(=O)c2c3c(sc21)CCCCC3)Nc1ccccc1	5	21	14	93*	51*	74*	44*	-29	7.9*	13	2	41
Clc1ccc(-c2ccc(-c3nn4c(-c5ccco5)nnc4s3)o2)cc1	5	26	30	78*	35*	77*	50*	-11	-1	2	-1	9
Cc1ccnc(NS(=O)(=O)c2ccc(N3C(=O)c4c(Cl)c(Cl)c(Cl)c(Cl)c4C3=O)cc2)n1	17	0	29	12	34*	67*	27	-14	/	/	/	6
Nc1nc(SCc2ccc(Cl)cc2Cl)nc2nc3c(cc12)CCCC3	10	27	2	90*	36*	97*	76*	6	4	0	-1	16
